In ChEMBL document CHEMBL1134845, “Syntheses and biological activities of a novel group of steroidal derived inhibitors for human Cdc25A protein phosphatase” (J Med Chem, 2001) one finds GI50 and IC50 data, which are given here for one compound.

One experiment deals with 786-0. Put plainly: Growth inhibitory activity was determined against 786-0 cancer cell line of Renal cancer. It counts as functional. To be noted: Homo sapiens. Put shortly:
(§1)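 NCI 60 human tumour cell line screen run at the National Cancer Institute. Cell growth and viability read with the protein stain sulforhodamine B, which binds basic amino acids of cells left attached after washing. […] MG MID is the mean GI50 calculated over all panels.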

Another experiment has as its system A549. Put plainly: Growth inhibitory activity was determined against A549/ATCC cancer cell line of non-small cell lung cancer. It counts as functional, Homo sapiens. The conditions noted are these: Homo sapiens, A549. In a few lines: as §1
Another experiment relates to COLO 205. Put plainly: Growth inhibitory activity was determined against COLO 205 cancer cell line colon cancer. It counts as functional, Homo sapiens. The conditions noted are these: Homo sapiens, COLO 205. In a few lines:
as §1

For experiment [1], the target named is T1, M-phase inducer phosphatase 1 (Homo sapiens, UniProt P30304).
T1 sequence (P30304 whole entry): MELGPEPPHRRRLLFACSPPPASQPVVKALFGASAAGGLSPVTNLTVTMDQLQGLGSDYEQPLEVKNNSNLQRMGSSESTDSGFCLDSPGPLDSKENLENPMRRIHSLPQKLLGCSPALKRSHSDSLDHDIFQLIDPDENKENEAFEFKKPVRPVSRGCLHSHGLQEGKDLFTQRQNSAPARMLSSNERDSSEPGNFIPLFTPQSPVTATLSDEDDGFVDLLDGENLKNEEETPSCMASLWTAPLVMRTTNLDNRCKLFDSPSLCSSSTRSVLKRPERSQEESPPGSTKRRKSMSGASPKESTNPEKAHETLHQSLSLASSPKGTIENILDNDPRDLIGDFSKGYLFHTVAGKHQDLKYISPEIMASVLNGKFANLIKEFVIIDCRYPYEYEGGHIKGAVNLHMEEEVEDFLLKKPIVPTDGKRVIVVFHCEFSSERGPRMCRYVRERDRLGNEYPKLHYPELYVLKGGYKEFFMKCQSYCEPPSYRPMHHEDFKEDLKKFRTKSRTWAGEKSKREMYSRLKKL
Put plainly: Inhibitory activity tested against cell division cycle 25A (assay using fluorescein diphosphate (FDP) as substrate). Put shortly:
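Recombinant human GST-Cdc25A fusion protein, each batch calibrated so that FDP was dephosphorylated linearly over 20 min. Fluorescein diphosphate was the substrate. Reactions ran 15 min at 25 °C in the dark and were stopped with sodium orthovanadate. IC50 came from at least two independent runs, each in triplicate.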

For a further experiment, the system named is HT-29. Description: Growth inhibitory activity was determined against HT-29 cancer cell line colon cancer. It counts as functional, Homo sapiens. The conditions noted are these: Homo sapiens, HT-29. Put shortly:
as §1

The subject of another experiment is HCC 2998. Description: Growth inhibitory activity was determined against HCC2998 cancer cell line colon cancer. It counts as functional, Homo sapiens. The conditions noted are these: Homo sapiens, HCC 2998. Put shortly: as §1
The subject of another experiment is LOX IMVI. Put plainly: Growth inhibitory activity was determined against LOX IMVI cancer cell line of melanoma. It counts as functional, Homo sapiens. The conditions noted are these: Homo sapiens, LOX IMVI. Put shortly:
as §1

A further experiment concerns NCI-H23. Description: Growth inhibitory activity was determined against NCI-H23 cancer cell line of non-small cell lung cancer. The conditions noted are these: Homo sapiens, NCI-H23. The format is functional, Homo sapiens. Put shortly: as §1
For another experiment, the system named is NCI-H522. Description: Growth inhibitory activity was determined against NCI-H522 cancer cell line of non-small cell lung cancer. The format is functional. The conditions noted are these: Homo sapiens. In a few lines:
as §1

The next experiment concerns NCI/ADR-RES. Put plainly: Growth inhibitory activity was determined against NCI/ADR-RES cancer cell line of Breast cancer. The format is functional, Homo sapiens. To be noted: Homo sapiens, NCI/ADR-RES. Put shortly: as §1
In the next experiment the test system is OVCAR-8. Description: Growth inhibitory activity was determined against OVCAR-8 cancer cell line of Ovarian cancer. The format is functional. To be noted: Homo sapiens. Put shortly: as §1
The next experiment concerns SN12C. Description: Growth inhibitory activity was determined against SN12C cancer cell line of Renal cancer. It counts as functional. To be noted: Homo sapiens. In a few lines: as §1
The test system of the next experiment is SF-539. Put plainly: Growth inhibitory activity was determined against SF-539 cancer cell line of CNS cancer. It counts as functional. To be noted: Homo sapiens. In a few lines: as §1
The subject of a further experiment is SF-268. Description: Growth inhibitory activity was determined against SF-268 cancer cell line of CNS cancer. The format is functional. The conditions noted are these: Homo sapiens. In a few lines:
as §1

For the next experiment, the system named is SK-MEL-5. Description: Growth inhibitory activity was determined against SK-MEL-5 cancer cell line of melanom. It counts as functional. To be noted: Homo sapiens. In a few lines: as §1
For the next experiment, the system named is UO-31. Put plainly: Growth inhibitory activity was determined against UO-31 cancer cell line of Renal cancer. The format is functional. To be noted: Homo sapiens. In a few lines: as §1
The test system of a further experiment is U-251. Description: Growth inhibitory activity was determined against U-251 cancer cell line of CNS cancer. The format is functional. The conditions noted are these: Homo sapiens. Put shortly:
as §1

For a further experiment, the system named is PC-3. Put plainly: Growth inhibitory activity was determined against PC-3 cancer cell line of Prostate cancer. It counts as functional. To be noted: Homo sapiens. In a few lines:
as §1

For a further experiment, the system named is T47D. Put plainly: Growth inhibitory activity was determined against T-47D cancer cell line of Breast cancer. It counts as functional, Homo sapiens. The conditions noted are these: Homo sapiens, T47D. In a few lines:
as §1

The subject of a further experiment is OVCAR-3. Put plainly: Growth inhibitory activity was determined against OVCAR-3 cancer cell line of Ovarian cancer. To be noted: Homo sapiens. It counts as functional. In a few lines: as §1
The subject of the next experiment is BT-549 (Homo sapiens). Description: Growth inhibitory activity was determined against BT-549 cancer cell line of Breast cancer. To be noted: Homo sapiens, BT-549.

Regarding `CC(C)CCC[C@@H](C)[C@H]1CC[C@H]2[C@H](CC(=O)O)[C@@H]([C@@]3(C)CCCCC3=O)CC[C@]12C`, the GI50 is 18.5 µM in the experiment on 786-0; 10.8 µM in the experiment with A549; above 25 µM in the experiment with COLO 205; 15.7 µM in the experiment on HT-29; 18.8 µM in the experiment on HCC 2998; 16.7 µM in the experiment with LOX IMVI. The GI50 in the experiment on NCI-H23 was 19 µM; in the experiment with NCI-H522, above 25 µM; in the experiment with NCI/ADR-RES, 14.6 µM; with OVCAR-8 it was 13.5 µM; in the experiment with SN12C, 13.4 µM; with SF-539, above 25 µM. The GI50 in the experiment with SF-268 was above 25 µM; with SK-MEL-5, above 25 µM; in the experiment with UO-31, above 25 µM; in the experiment on U-251, 14 µM; in the experiment on PC-3 it was 16 µM; in the experiment with T47D, 16.9 µM. Besides, the GI50 was above 25 µM in the experiment on OVCAR-3 and 13 µM with BT-549 (Homo sapiens). For the same compound, the midpoint of inhibition in experiment [1], the IC50, lay at 5.9 µM.
